Only some compounds are listed: those with a hit (about 3.4% of all), similar ones and a draw of the others.
ERAP1 HTS inh – ERAP1 (human) enzyme inhibition; inhibition, % at 10.7 µM; recombinant ERAP1, Leu-AMC fluorescence, 60 min; actives 0.15% (n = 340,000); Q9NZ08; AID 652197;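 active = mean replicate inhibition of at least 30%, or all replicates individually reaching that 30% level; inactive = mean below 30% and not every replicate reaching it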;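 also: 0% = neutral control wells and 100% = L-leucinethiol positive control wells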
rRNA inh HTS – inhibitors of bacterial rRNA selective over humanized ribosomes. E. coli WT GFP vs humanized-ribosome RFP mutants, fluorescence, 24 h; stronger effect = lower value; DMSO median 0, no signal -100. GFP signal change (wild-type ribosome), % (concentration not given with the values). actives 1.6% (n = 350,000). AID 720706;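 active = significant combined selectivity score with lowered wild-type GFP, culture density cut under 30%, mutant RFP and density less affected; inactive = any of these conditions unmet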
MLL AF4-AF9 inh – blocks AF4 peptide binding to human AF9. AlphaScreen, biotin-AF4 peptide binding to FLAG-AF9. actives 0.47% (n = 350,000). AID 651704. inhibition, % at 10 µM. P42568;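 active = every replicate reaching a set inhibition limit, whatever the replicate mean, cut at about 25% in these data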;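 also: 0% = plate neutral control median and 100% = total signal loss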
Target sequence (P42568 whole entry, looked up): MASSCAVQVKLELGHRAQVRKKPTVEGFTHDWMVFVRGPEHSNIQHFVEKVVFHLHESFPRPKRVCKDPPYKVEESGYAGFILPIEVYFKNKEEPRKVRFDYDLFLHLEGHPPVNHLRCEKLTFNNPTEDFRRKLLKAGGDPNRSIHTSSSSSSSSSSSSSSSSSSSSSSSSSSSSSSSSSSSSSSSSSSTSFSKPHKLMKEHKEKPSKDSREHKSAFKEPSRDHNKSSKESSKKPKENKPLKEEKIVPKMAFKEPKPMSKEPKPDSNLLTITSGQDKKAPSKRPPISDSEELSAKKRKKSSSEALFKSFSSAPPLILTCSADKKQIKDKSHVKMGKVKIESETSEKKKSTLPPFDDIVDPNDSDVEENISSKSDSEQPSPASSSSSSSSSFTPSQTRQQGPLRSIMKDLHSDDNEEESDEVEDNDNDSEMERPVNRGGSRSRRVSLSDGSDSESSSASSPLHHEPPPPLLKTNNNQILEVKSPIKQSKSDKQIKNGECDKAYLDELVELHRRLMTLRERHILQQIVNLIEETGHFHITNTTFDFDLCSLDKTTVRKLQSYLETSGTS
E-sel inducer – E-selectin induction on HUVECs; activation, % at 7.58 µM; actives 0.37% (n = 260,000); HUVEC E-selectin immunofluorescence imaging; normalized: neutral wells 0, TNF-alpha wells 100; AID 686992; P16581;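 active = mean E-selectin-positive cell signal at least 10% of the positive control, reached in at least 60% of replicates, without over 20% cell loss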
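System: HUVEC, human umbilical vein endothelial cells; quantity: 3,000 cells/well; buffer or medium: EGM-2 medium, gelatin-coated wells; dosing: single-point compound dose; detection: immunofluorescence imaging; evaluation: % PE-positive cells; benchmarks: TNF-alpha, DMSO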
S100A4 MyoIIA – S100A4-myosin IIA interaction inhibition | P26447 | S100A4/TAMRA-MyoIIA peptide fluorescence polarization | inhibition, % at 10.7 µM | actives 0.14% (n = 360,000) | AID 652163;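 active = mean inhibition of at least 70% across replicates, with every replicate also reaching that level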
Target sequence (P26447 whole entry, looked up): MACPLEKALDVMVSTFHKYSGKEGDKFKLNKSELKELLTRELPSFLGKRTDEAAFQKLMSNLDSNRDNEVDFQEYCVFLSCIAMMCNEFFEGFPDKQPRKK
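incubation = readout 5 min after mixing, signal stable up to 60 min | system = S100A4 monomer protein | buffer or medium = HEPES pH 7.2 with CaCl2, KCl, NaCl, DTT, Triton | benchmarks = neutral control DMSO, positive control TFP | also added = fluorescent myosin IIA peptide, 5 nM | compound dosing = one concentration per compound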
SIRT5 inh – sirtuin-5 (human) deacylase inhibition; Q9NXA8; Purified SirT5, succinyl-peptide AMC, trypsin-coupled fluorescence; inhibition, % at 15 µM; actives 1.1% (n = 330,000); in the data active = inhibition above about 15%
* hit, by the source's call; . = no result given; ! = repeats disagree.

SMILES | ERAP1 HTS inh | rRNA inh HTS | MLL AF4-AF9 inh | E-sel inducer | S100A4 MyoIIA | SIRT5 inh
Cc1ccc(S(=O)(=O)NCCNc2ccc([N+](=O)[O-])cc2)cc1 | 1 | -27* | 8 | 0 | -11 | 1
CC(=O)Oc1ccc2c(=O)c(Oc3ccccc3)c(C)oc2c1OC(C)=O | 6 | -17* | 0 | -2 | -2 | -2
CC(C)=C(c1ccc(Cl)cc1)c1c(N)ncnc1N | 0 | -21* | -2 | 0 | 2 | .
Cc1ccc2c(c1)CO[C@@]21O[C@H](CCO)C[C@H](O)[C@H]1O | 7 | 2 | 0 | -1 | 0 | 23*
CCn1cc(C(=O)OCC(=O)Nc2ccc(C(C)C)cc2)c(=O)c2ccc(C)nc21 | 7 | -23* | -1 | 3 | -7 | -7
COc1ccc(-c2csc(CCn3nc(C)cc3C)n2)cc1OC | -6 | 2 | -18 | -2 | -5 | 0
CC(=O)N(C)C[C@H]1Oc2cc(C#CC(C)(C)O)ccc2S(=O)(=O)N([C@H](C)CO)C[C@H]1C | -1 | 0 | -2 | 0 | -27 | -2
C[C@H](CO)N1C[C@H](C)[C@H](CN(C)C)OCCCC[C@H](C)Oc2ccc(NS(=O)(=O)c3ccccc3)cc2C1=O | . | 4 | . | 0 | . | .
O=S(=O)(CCc1ccncc1)c1ccc(Cl)cc1 | -2 | 4 | 1 | 0 | 1 | 27*
O=C(Nc1cc(F)ccc1F)N1CC(=O)N2[C@H](CO)[C@@H](c3ccc(-c4cccc(F)c4)cc3)[C@H]2C1 | . | -13 | 3 | 0 | -2 | 0
O=C(Nc1ccc(C(=O)OC[C@@H]2CCCN3CCCC[C@H]23)cc1)c1cccc(Br)c1 | -5 | -44* | 14 | . | -10 | 4
Cc1cc(SCC(=O)O)nc2ccccc12 | 5 | -2 | -2 | 7 | 0 | 0
Oc1cc(Nc2ccccc2)cc2cccnc12 | 0 | 1 | -2 | 0 | -5 | .
Cc1ccc(C)c(OCC(=O)Nc2ccccc2N2CCCC2)c1 | 0 | -11 | 8 | 1 | 0 | -4
COc1ccc2c3c([nH]c2c1)[C@H](CO)N(C(=O)Cc1ccccc1)CC31CCN(C(=O)Cc2ccccc2)CC1 | . | -4 | 3 | 0 | . | .
CC(CN1CCN(CCOCCO)CC1)CN1c2ccccc2Sc2ccc(Cl)cc21 (centres undefined) | -1 | -53 | 20 | 0 | 5 | -2
COc1ccc(CN(C)C[C@@H]2Oc3ccc(NC(=O)Nc4ccccc4)cc3C(=O)N([C@@H](C)CO)C[C@H]2C)cc1 | -4 | 4 | -6 | 0 | 4 | 4
COc1ccc(OCc2cc(C(=O)N3CCCCCC3)no2)c(Cl)c1 | 5 | -32 | -2 | -1 | 2 | -1
COc1ccc(S(=O)(=O)Nc2ccc3c(c2)C(=O)N([C@H](C)CO)C[C@H](C)[C@@H](CN(C)C(=O)Nc2cccc4ccccc24)O3)cc1 | -2 | -2 | 0 | 64* | 5 | 2
O=C(O)c1ccc(Oc2ccc([N+](=O)[O-])cc2)c([N+](=O)[O-])c1 | 0 | -9.6* | -4 | 1 | -5 | -3
Cc1ccnc(NS(=O)(=O)c2cccc([N+](=O)[O-])c2)c1 | 2 | 8 | -1 | 7 | -6 | 14
CC(C)NC(=O)Nc1ccc2c(c1)CC(=O)N(C)C[C@H](C)[C@H](CN(C)C(=O)NC(C)C)O2 | . | 3 | . | . | . | .
O=C(COc1ccc2c(c1)OCO2)Nc1ccc(Cl)cn1 | -3 | 5 | -4 | 1 | -1 | 26*
CN/N=C(\Cc1nc2ccccc2[nH]1)c1ccc([N+](=O)[O-])cc1 | -2 | -22* | 8 | 5 | 0 | 1
Cc1ccc(S(=O)(=O)N2CCCCC2)cc1C(=O)N(C)CC(=O)Nc1ccc(Cl)c(C(F)(F)F)c1 | 3 | -8 | 3 | . | -2 | -1
SMILES | ERAP1 HTS inh | rRNA inh HTS | MLL AF4-AF9 inh | E-sel inducer | S100A4 MyoIIA | SIRT5 inh
COCC(=O)N(C)C[C@@H]1Oc2cc(C#C[C@H](C)O)ccc2S(=O)(=O)N([C@H](C)CO)C[C@H]1C | -3 | 1 | -3 | 2 | 12 | -3
C[C@@H]1CCCCO[C@@H](CN(C)S(=O)(=O)c2ccccc2)[C@@H](C)CN([C@@H](C)CO)C(=O)c2cc(NC(=O)CCCN(C)C)ccc2O1 | -6 | -1 | -4 | 0 | 151* | 3
O=S(=O)(c1ccc(F)cc1)N1CCCCN2[C@H](CO)[C@H](c3ccc(-c4ccccc4F)cc3)[C@H]2C1 | 5 | . | -2 | . | -8 | -1
CCOC(=O)c1c(C)nc(C(Cl)(Cl)Cl)nc1N | 0 | -37* | -2 | 0 | 13 | -6
COc1ccc(N2CCN(C(=O)Cn3nnc(-c4ccc(OC)c(OC)c4)n3)CC2)cc1 | 0 | 12 | 3 | . | -8 | -1
O=[N+]([O-])c1cccc(-c2nc3ccc([N+](=O)[O-])cc3[nH]2)c1 | 2 | 9 | 3 | 2 | 4 | 2
CC(=O)NC(c1cc(Cl)c2cccnc2c1O)C1CC1 (centres undefined) | 0 | 6 | 1 | 0 | -4 | -2
CC1=NN(c2ccc(C(=O)O)c(N)c2)C(=O)C1 | 4 | 21 | -22 | . | 29 | 23*
Cc1cccc(NC(=S)NNC(=O)c2csc3c2CCC(C)C3)c1 (centres undefined) | -4 | -40* | -11 | . | -1 | 2
COc1cccc(C2CC(c3ccc(Br)cc3)=NN2C(=O)c2ccncc2)c1OC (centres undefined) | 2 | -35* | 19 | . | 0 | 112*

Screens deposited in PubChem BioAssay by Broad Institute.
